Most compounds without a hit are left out; they make up all but 7.2% or so of the library.
PLAP activator = PLAP enzyme activators, biochemical, luminescence, HTS | Alkaline phosphatase, placental type (Homo sapiens), P05187 | purified PLAP enzyme, luminescent substrate read-out; hits give high values | activation fold at 20 µM | 96,000 tested, 1.2% active | AID 696, 2007; in the data active means activation fold above about 2
PostGolgi yeast = phenotypic screen on post-Golgi transport, primary screen; 98,000 tested, 0.9% active; inhibition, % at 10 µM; post-Golgi transport phenotypic cell assay;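 further: yeast cells grown in 1536-well plates; yeast grown about 18 h at 30C before absorbance read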
tolC growth inh = growth inhibitors of E. coli tolC mutant, primary screen, strain BW25113 ΔtolC::kan, 384-well | OD615 | growth inhibition, % at 10 µM (by protocol) | 65,000 tested, 2.2% active;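 active means growth inhibition at or above a cutoff equal to the mean over every tested compound plus 3 SD, cut at about 60% in these data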;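 further: growth measured after 20 h incubation at 37 °C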
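Material: E. coli BW25113 ΔtolC::kan, tolC deletion mutant strain. Measure: percent growth inhibition. Schedule: 37 °C, 20 h exposure. Doses: single-point testing at 10 µM. Signal: A615 absorbance measurement. Buffer or medium: kanamycin-containing LB broth (50 µg/mL).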
E coli WT exp = growth inhibitors of wild-type E. coli, primary screen, strain BW25113, expanded library, OD600. OD600 absorbance. growth inhibition, % at 100 µM. 98,000 tested, 0.15% active. AID 710, 2007;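 active means growth inhibition above about 50% at one test dose, limit read from the data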;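 further: growth measured after 20 h incubation at 37 °C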
PostGolgi ctrl = growth inhibition of yeast control strain, primary screen, counter-screen for post-Golgi transport modulator project; efflux-deficient yeast background strain, growth absorbance A615, 16 h; inhibition, % at 10 µM; 98,000 tested, 5% active; AID 738, 2007
Starred values were filed as active, the others as inactive; nt = no result shown. Unless noted, no stated cut-off is given here; in the data, active means inhibition above about 30%; inactive means the rest.

SMILES | PLAP activator | PostGolgi yeast | tolC growth inh | E coli WT exp | PostGolgi ctrl
O=C(CCCSc1nnnn1-c1cccc2ccccc12)c1ccc(F)cc1 | 1 | -5 | nt | -13 | 32*
COC(=O)C1CC(O)CN1C(=O)c1ccco1 (stereo not drawn) | 1.1 | -1 | nt | 6 | 34*
COC(=O)C1=C(N)Oc2cc(C)n(CCN3CCOCC3)c(=O)c2C1c1cccnc1 (stereo not drawn) | 1 | -8 | -14 | 1 | 1
CCOC(=O)N1CCC(NS(=O)(=O)c2cc(Br)cc3c2N(C(=O)CC)CC3)CC1 | 1.2 | 20 | 11 | 5 | 4
CCn1ncc(/C=N/NC(=O)c2ccc3c(c2)OCO3)c1C | 1 | 3 | nt | -4 | 33*
CCOc1ccc(N/N=C(/C#N)C(N)=O)cc1 | 1 | 104* | nt | 0 | 90*
O=C(O)c1ccc(COCC(F)(F)C(F)F)o1 | 1 | 7 | 5 | -8 | 13
CCc1ccc(CCC(=O)Nc2nnc(CC)s2)o1 | 0.9 | 6 | -4 | 1 | 4
Cc1nc(SCC(=O)c2ccccc2)c(C#N)c(-c2ccco2)c1C(=O)NCc1ccco1 | 1.4 | -4 | 12 | -7 | 13
COc1ccc(-c2csc(Cc3nnc4n3CCCCC4)n2)cc1 | 1.2 | 13 | -2 | 11 | -4
O=S(=O)(NCCc1csc(-c2cccnc2)n1)c1ccc(Cl)s1 | 0.9 | 15 | 12 | 5 | 14
O=C1c2ccccc2C(=O)N1OCc1cccc(Cl)c1 | 0.8 | 28 | nt | -1 | 2
Cc1nc(-c2ccc(NS(C)(=O)=O)cc2)cs1 | 1 | 9 | -2 | 2 | -4
Oc1ccc(Br)cc1-c1nc2cnccn2c1NC1CCCCC1 | 1.6 | 29 | nt | -5 | 86*
O=c1c2ccccc2nc(/C=C/c2ccc([N+](=O)[O-])o2)n1CCCO | 0.9 | 91* | nt | 31 | 62*
Cc1ccc(NC(=O)Cc2nc(CSc3nnc(-c4ccc5c(c4)OCO5)o3)cs2)cc1 | 0.9 | 15 | 14 | -11 | 21
CCOC(=O)N1CCC(Nc2c(NCCCN(CC)CC)c(=O)c2=O)CC1 | 1.2 | -8 | nt | -5 | 2
Cc1nn(Cc2ccccc2Cl)c(C)c1NC(=O)c1cc(-c2ccc(F)cc2)on1 | 0.8 | 7 | 15 | -2 | 8
N#Cc1c(N)oc(-c2ccccc2)c1-c1ccccc1 | 1.2 | 3 | 8 | -4 | -10
Cc1ccc(Cn2c(Cc3ccccc3)nc3ccccc32)cc1 | 0.9 | 2 | nt | 5 | 32*
Cc1ccc(C(O)P(=O)(OC2CCCCC2)OC2CCCCC2)cc1 (stereo not drawn) | 1.6 | 22 | nt | 2 | 40*
O=[N+]([O-])c1cc(Cl)cc(/C=N\Nc2ccccn2)c1O | 1 | 80* | nt | 22 | 19
O=C(NC1CC1)C1CCN(Cc2cnn(-c3ccccc3)c2-n2cccc2)CC1 | 2* | 25 | nt | 5 | -1
Cc1ccc(S(=O)(=O)NCC(=O)OC(C)C(=O)Nc2ncc(Cl)cc2Cl)cc1 (stereo not drawn) | 1 | -3 | nt | 0 | 1
N#CCSc1nc2c(c(C3CC=CCC3)c1C#N)CCC2 (stereo not drawn) | 0.9 | 5 | 67* | -9 | 27
SMILES | PLAP activator | PostGolgi yeast | tolC growth inh | E coli WT exp | PostGolgi ctrl
CCCS(=O)(=O)N1CCCC(C(=O)NCCCN(CC)c2cccc(C)c2)C1 (stereo not drawn) | 1.3 | 13 | -9 | -5 | 31*
Cc1cc(C)cc(NC2=NC3(CCCCC3)N=C(N)N2)c1 | 2.7* | 0 | 7 | 6 | 27
CC1CCN(c2ccc(C(=O)N3CCOCC3)cc2[N+](=O)[O-])CC1 | 1 | -5 | nt | -5 | -3
CC(=O)N(CC1CCCO1)c1nnc(-c2cnccn2)s1 (stereo not drawn) | 0.9 | -2 | -5 | 3 | -7
Cc1ccc(CN2CC34C=CC(O3)C(C(=O)NCc3ccc5c(c3)OCO5)C4C2=O)cc1 (stereo not drawn) | 1.4 | -2 | 16 | 3 | 5
Cc1ccc(Cn2cccc(NC(=O)c3ccco3)c2=O)cc1 | 1.1 | 21 | 24 | 2 | 7
CC(=O)c1cccc(NC(=O)CCS(=O)(=O)c2cccc3nsnc23)c1 | 1.1 | -2 | nt | 4 | 33*
COc1ccc2c(c1)c(=O)oc1cc(OCC(=O)NC3CC3)ccc12 | 0.8 | 10 | 12 | 0 | -6
CCOC(=O)Cn1cc(C=O)c2ccccc21 | 0.9 | 42* | nt | 5 | 1
CCn1c(SCC(=O)Nc2nc3ccccc3s2)nc2c(c1=O)SC(C)C2 (stereo not drawn) | 1.3 | -15 | 26 | -26 | 51*
